Measurements as given in ChEMBL document CHEMBL4177578, “Synthesis, pharmacological activities and molecular docking studies of pyrazolyltriazoles as anti-bacterial and anti-inflammatory agents” (Bioorg Med Chem, 2017).
Activity calls are given as the source filed them. No cut-off for these calls is given here.

System: not listed separately
Experiment: Anti-inflammatory activity at 100 ug/ml using bovine serum albumin and egg albumin proteins incubated at 37 degC for 20 mins and then heated to 95 degC for 20 mins by UV-visible Spectrophotometry based protein denaturation method
Assay type: functional
Conditions: not given
How it was run: (§1)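 Albumin (bovine serum or egg) at 1% in 50 mM sodium phosphate buffer pH 6.4. Mixture is 0.1 ml test sample (1 mg/ml) plus 0.2 ml albumin, made to 5 ml with buffer. Held 37 °C for 20 min, then 95 °C for 20 min. Cooled to room temperature, turbidity read at 660 nm. % inhibition = (Abs control − Abs sample)/Abs control × 100. Triplicate, averaged.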
In the case of `COC(=O)c1nnn(Cc2cn(-c3ccccc3)nc2-c2ccc(OC)cc2)c1C(=O)OC`, the inhibition is reported as “inactive”. With `[N-]=[N+]=NCc1cn(-c2ccccc2)nc1-c1ccccc1` the inhibition was “inactive”. In the case of `COC(=O)c1nnn(Cc2cn(-c3ccccc3)nc2-c2ccc(Cl)cc2)c1C(=O)OC`, the inhibition is reported as “inactive”. In the case of `FC(F)(F)c1ccc(-c2cn(Cc3cn(-c4ccccc4)nc3-c3ccccc3)nn2)c(C(F)(F)F)c1`, the inhibition is reported as “inactive”.

System: Staphylococcus aureus
Experiment: Antimicrobial activity against Staphylococcus aureus at 1 mg/ml incubated for 20 to 30 mins followed by incubation for 24 hrs at 37 degC by agar plate method
Assay type: functional
Conditions: not given
How it was run: (§2)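 Agar well diffusion on nutrient agar. Plates swabbed with 60 µL inoculum; 8 mm wells loaded with 100 µL of compound at 1.0 mg/mL. Held 20–30 min at 4 °C for diffusion, then 24 h at 37 °C. Inhibition zone diameter read in mm. Triplicate.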
In the case of `COC(=O)c1nnn(Cc2cn(-c3ccccc3)nc2-c2ccc(OC)cc2)c1C(=O)OC`, the “diameter of the inhibition zone (DIZ)” value is reported as “inactive”. For `[N-]=[N+]=NCc1cn(-c2ccccc2)nc1-c1ccccc1`, the “diameter of the inhibition zone (DIZ)” value was “inactive”. For `COC(=O)c1nnn(Cc2cn(-c3ccccc3)nc2-c2ccc(Cl)cc2)c1C(=O)OC`, the “diameter of the inhibition zone (DIZ)” value was “inactive”. For `FC(F)(F)c1ccc(-c2cn(Cc3cn(-c4ccccc4)nc3-c3ccccc3)nn2)c(C(F)(F)F)c1`, the “diameter of the inhibition zone (DIZ)” value was “inactive”.

System: not listed separately
Experiment: Anti-inflammatory activity using bovine serum albumin and egg albumin proteins incubated at 37 degC for 20 mins and then heated to 95 degC for 20 mins by UV-visible Spectrophotometry based protein denaturation method
Assay type: functional
Conditions: not given
How it was run: as §1
For `COC(=O)c1nnn(Cc2cn(-c3ccccc3)nc2-c2ccc(OC)cc2)c1C(=O)OC`, the IC50 was “Not Active”. In the case of `[N-]=[N+]=NCc1cn(-c2ccccc2)nc1-c1ccccc1`, the IC50 is reported as “Not Active”. For `COC(=O)c1nnn(Cc2cn(-c3ccccc3)nc2-c2ccc(Cl)cc2)c1C(=O)OC`, the IC50 was “Not Active”. For `FC(F)(F)c1ccc(-c2cn(Cc3cn(-c4ccccc4)nc3-c3ccccc3)nn2)c(C(F)(F)F)c1`, the IC50 was “Not Active”.

System: Micrococcus luteus
Experiment: Antimicrobial activity against Micrococcus luteus incubated for 12 to 16 hrs followed by plating in nutrient agar by tube dilution method
Assay type: functional
Conditions: not given
How it was run: (§3)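 Tube dilution, serial from 500 to 1.9 µg/mL, plus drug-free control tube. Each tube inoculated with 1 mL culture at OD 0.2, incubated 37 °C for 12–16 h. MIC is the lowest concentration with no growth by turbidity. MBC is found by plating each tube on nutrient agar: the lowest concentration at which all cells are killed.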
For `COC(=O)c1nnn(Cc2cn(-c3ccccc3)nc2-c2ccc(OC)cc2)c1C(=O)OC`, the MBC was “inactive”. With `[N-]=[N+]=NCc1cn(-c2ccccc2)nc1-c1ccccc1` the MBC was “inactive”. In the case of `COC(=O)c1nnn(Cc2cn(-c3ccccc3)nc2-c2ccc(Cl)cc2)c1C(=O)OC`, the MBC is reported as “inactive”. For `FC(F)(F)c1ccc(-c2cn(Cc3cn(-c4ccccc4)nc3-c3ccccc3)nn2)c(C(F)(F)F)c1`, the MBC was “inactive”.

System: Micrococcus luteus
Experiment: Antimicrobial activity against Micrococcus luteus at 1 mg/ml incubated for 20 to 30 mins followed by incubation for 24 hrs at 37 degC by agar plate method
Assay type: functional
Conditions: not given
How it was run: as §2
In the case of `COC(=O)c1nnn(Cc2cn(-c3ccccc3)nc2-c2ccc(OC)cc2)c1C(=O)OC`, the “diameter of the inhibition zone (DIZ)” value is reported as “inactive”. In the case of `[N-]=[N+]=NCc1cn(-c2ccccc2)nc1-c1ccccc1`, the “diameter of the inhibition zone (DIZ)” value is reported as “inactive”. In the case of `COC(=O)c1nnn(Cc2cn(-c3ccccc3)nc2-c2ccc(Cl)cc2)c1C(=O)OC`, the “diameter of the inhibition zone (DIZ)” value is reported as “inactive”. With `FC(F)(F)c1ccc(-c2cn(Cc3cn(-c4ccccc4)nc3-c3ccccc3)nn2)c(C(F)(F)F)c1` the “diameter of the inhibition zone (DIZ)” value was “inactive”.

System: not listed separately
Experiment: Anti-inflammatory activity at 50 ug/ml using bovine serum albumin and egg albumin proteins incubated at 37 degC for 20 mins and then heated to 95 degC for 20 mins by UV-visible Spectrophotometry based protein denaturation method
Assay type: functional
Conditions: not given
How it was run: as §1
With `COC(=O)c1nnn(Cc2cn(-c3ccccc3)nc2-c2ccc(OC)cc2)c1C(=O)OC` the inhibition was “inactive”. For `[N-]=[N+]=NCc1cn(-c2ccccc2)nc1-c1ccccc1`, the inhibition was “inactive”. In the case of `COC(=O)c1nnn(Cc2cn(-c3ccccc3)nc2-c2ccc(Cl)cc2)c1C(=O)OC`, the inhibition is reported as “inactive”. With `FC(F)(F)c1ccc(-c2cn(Cc3cn(-c4ccccc4)nc3-c3ccccc3)nn2)c(C(F)(F)F)c1` the inhibition was “inactive”.

System: Micrococcus luteus
Experiment: Antimicrobial activity against Micrococcus luteus incubated for 12 to 16 hrs by tube dilution method
Assay type: functional
Conditions: not given
How it was run: as §3
For `COC(=O)c1nnn(Cc2cn(-c3ccccc3)nc2-c2ccc(OC)cc2)c1C(=O)OC`, the MIC was “inactive”. For `[N-]=[N+]=NCc1cn(-c2ccccc2)nc1-c1ccccc1`, the MIC was “inactive”. For `COC(=O)c1nnn(Cc2cn(-c3ccccc3)nc2-c2ccc(Cl)cc2)c1C(=O)OC`, the MIC was “inactive”. With `FC(F)(F)c1ccc(-c2cn(Cc3cn(-c4ccccc4)nc3-c3ccccc3)nn2)c(C(F)(F)F)c1` the MIC was “inactive”.

System: Salmonella typhi
Experiment: Antimicrobial activity against Salmonella typhi incubated for 12 to 16 hrs by tube dilution method
Assay type: functional
Conditions: Salmonella enterica subsp. enterica serovar Typhi
How it was run: (§4)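 Broth tube dilution, two-fold serial dilutions from 500 to 1.9 µg/mL plus a drug-free control tube. Each tube inoculated with 1 mL culture at OD 0.2 (~McFarland standard), 37 °C for 12-16 h. Turbidity compared with the control tube. MIC is the lowest concentration giving complete growth inhibition.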
In the case of `COC(=O)c1nnn(Cc2cn(-c3ccccc3)nc2-c2ccc(OC)cc2)c1C(=O)OC`, the MIC is reported as “inactive”. In the case of `[N-]=[N+]=NCc1cn(-c2ccccc2)nc1-c1ccccc1`, the MIC is reported as “inactive”. For `COC(=O)c1nnn(Cc2cn(-c3ccccc3)nc2-c2ccc(Cl)cc2)c1C(=O)OC`, the MIC was “inactive”. For `FC(F)(F)c1ccc(-c2cn(Cc3cn(-c4ccccc4)nc3-c3ccccc3)nn2)c(C(F)(F)F)c1`, the MIC was “inactive”.

System: Salmonella paratyphi
Experiment: Antimicrobial activity against Salmonella paratyphi at 1 mg/ml incubated for 20 to 30 mins followed by incubation for 24 hrs at 37 degC by agar plate method
Assay type: functional
Conditions: Salmonella enterica subsp. enterica serovar Paratyphi A
How it was run: (§5)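 Agar well diffusion on nutrient agar. Plates swabbed with 60 µL inoculum, 8 mm wells loaded with 100 µL sample at 1.0 mg/mL, streptomycin standard and control in separate wells. Plates held 20–30 min at 4 °C for diffusion, then 24 h at 37 °C. Zone diameter read in mm; triplicate.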
For `COC(=O)c1nnn(Cc2cn(-c3ccccc3)nc2-c2ccc(OC)cc2)c1C(=O)OC`, the “diameter of the inhibition zone (DIZ)” value was “inactive”. For `[N-]=[N+]=NCc1cn(-c2ccccc2)nc1-c1ccccc1`, the “diameter of the inhibition zone (DIZ)” value was “inactive”. With `COC(=O)c1nnn(Cc2cn(-c3ccccc3)nc2-c2ccc(Cl)cc2)c1C(=O)OC` the “diameter of the inhibition zone (DIZ)” value was “inactive”. In the case of `FC(F)(F)c1ccc(-c2cn(Cc3cn(-c4ccccc4)nc3-c3ccccc3)nn2)c(C(F)(F)F)c1`, the “diameter of the inhibition zone (DIZ)” value is reported as “inactive”.

System: Salmonella typhi
Experiment: Antimicrobial activity against Salmonella typhi incubated for 12 to 16 hrs followed by plating in nutrient agar by tube dilution method
Assay type: functional
Conditions: Salmonella enterica subsp. enterica serovar Typhi
How it was run: (§6)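 After 12-16 h at 37 °C in tube dilution (500 to 1.9 µg/mL; 1 mL inoculum at OD 0.2), the culture from each tube was plated on nutrient agar. MBC is the concentration at which cells are completely killed.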
With `COC(=O)c1nnn(Cc2cn(-c3ccccc3)nc2-c2ccc(OC)cc2)c1C(=O)OC` the MBC was “inactive”. For `[N-]=[N+]=NCc1cn(-c2ccccc2)nc1-c1ccccc1`, the MBC was “inactive”. For `COC(=O)c1nnn(Cc2cn(-c3ccccc3)nc2-c2ccc(Cl)cc2)c1C(=O)OC`, the MBC was “inactive”. For `FC(F)(F)c1ccc(-c2cn(Cc3cn(-c4ccccc4)nc3-c3ccccc3)nn2)c(C(F)(F)F)c1`, the MBC was “inactive”.

System: Salmonella paratyphi
Experiment: Antimicrobial activity against Salmonella paratyphi incubated for 12 to 16 hrs followed by plating in nutrient agar by tube dilution method
Assay type: functional
Conditions: Salmonella enterica subsp. enterica serovar Paratyphi A
How it was run: as §6
In the case of `COC(=O)c1nnn(Cc2cn(-c3ccccc3)nc2-c2ccc(OC)cc2)c1C(=O)OC`, the MBC is reported as “inactive”. For `[N-]=[N+]=NCc1cn(-c2ccccc2)nc1-c1ccccc1`, the MBC was “inactive”. With `COC(=O)c1nnn(Cc2cn(-c3ccccc3)nc2-c2ccc(Cl)cc2)c1C(=O)OC` the MBC was “inactive”. For `FC(F)(F)c1ccc(-c2cn(Cc3cn(-c4ccccc4)nc3-c3ccccc3)nn2)c(C(F)(F)F)c1`, the MBC was “inactive”.

System: Salmonella paratyphi
Experiment: Antimicrobial activity against Salmonella paratyphi incubated for 12 to 16 hrs by tube dilution method
Assay type: functional
Conditions: Salmonella enterica subsp. enterica serovar Paratyphi A
How it was run: as §4
With `COC(=O)c1nnn(Cc2cn(-c3ccccc3)nc2-c2ccc(OC)cc2)c1C(=O)OC` the MIC was “inactive”. With `[N-]=[N+]=NCc1cn(-c2ccccc2)nc1-c1ccccc1` the MIC was “inactive”. In the case of `COC(=O)c1nnn(Cc2cn(-c3ccccc3)nc2-c2ccc(Cl)cc2)c1C(=O)OC`, the MIC is reported as “inactive”. With `FC(F)(F)c1ccc(-c2cn(Cc3cn(-c4ccccc4)nc3-c3ccccc3)nn2)c(C(F)(F)F)c1` the MIC was “inactive”.

System: Salmonella typhi
Experiment: Antimicrobial activity against Salmonella typhi at 1 mg/ml incubated for 20 to 30 mins followed by incubation for 24 hrs at 37 degC by agar plate method
Assay type: functional
Conditions: Salmonella enterica subsp. enterica serovar Typhi
How it was run: as §5
With `COC(=O)c1nnn(Cc2cn(-c3ccccc3)nc2-c2ccc(OC)cc2)c1C(=O)OC` the “diameter of the inhibition zone (DIZ)” value was “inactive”. For `[N-]=[N+]=NCc1cn(-c2ccccc2)nc1-c1ccccc1`, the “diameter of the inhibition zone (DIZ)” value was “inactive”. In the case of `COC(=O)c1nnn(Cc2cn(-c3ccccc3)nc2-c2ccc(Cl)cc2)c1C(=O)OC`, the “diameter of the inhibition zone (DIZ)” value is reported as “inactive”. For `FC(F)(F)c1ccc(-c2cn(Cc3cn(-c4ccccc4)nc3-c3ccccc3)nn2)c(C(F)(F)F)c1`, the “diameter of the inhibition zone (DIZ)” value was “inactive”.
